Results as given in ChEMBL document CHEMBL5257161, “Mycobacterium tuberculosis CitA activity is modulated by cysteine oxidation and pyruvate binding” (RSC Med Chem, 2023).

Experiments:
[1] = substrate: O=C(O)CC(=O)C(=O)O; test: Binding affinity to Mycobacterium tuberculosis wild type CitA expressed in Escherichia coli cells assessed as catalytic constant by Michaelis-Menten analysis
Method in brief: (§1)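 His-tagged CitA (wild type or variant) was expressed in E. coli, purified by cobalt affinity and size exclusion, then dialysed against 20 mM Tris pH 8.0. Activity was measured by DTNB (300 μM) thiol detection of released CoA at 412 nm, with OAA and AcCoA substrates and 10 nM enzyme, in 50 mM Tris pH 8.0 at 25 °C. A no-enzyme control was run. Triplicate runs were fitted to Michaelis–Menten.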

[2] = substrate: O=C(O)CC(=O)C(=O)O; test: Binding affinity to Mycobacterium tuberculosis wild type CitA expressed in Escherichia coli cells assessed as Vmax by Michaelis-Menten analysis; method in brief: as §1
[3] = substrate: O=C(O)CC(=O)C(=O)O; test: Binding affinity to Mycobacterium tuberculosis wild type CitA expressed in Escherichia coli cells assessed as Kcat/Km by Michaelis-Menten analysis; method in brief: as §1
[4] = substrate: O=C(O)CC(=O)C(=O)O; test: Binding affinity to Mycobacterium tuberculosis wild type CitA expressed in Escherichia coli cells assessed as apparent Km by Michaelis-Menten analysis; method in brief: as §1

B1: Putative citrate synthase 2 (Mycobacterium tuberculosis), P9WPD3 (protein)
chain: MTVVPENFVPGLDGVVAFTTEIAEPDKDGGALRYRGVDIEDLVSQRVTFGDVWALLVDGNFGSGLPPAEPFPLPIHSGDVRVDVQAGLAMLAPIWGYAPLLDIDDATARQQLARASVMALSYVAQSARGIYQPAVPQRIIDECSTVTARFMTRWQGEPDPRHIEAIDAYWVSAAEHGMNASTFTARVIASTGADVAAALSGAIGAMSGPLHGGAPARVLPMLDEVERAGDARSVVKGILDRGEKLMGFGHRVYRAEDPRARVLRAAAERLGAPRYEVAVAVEQAALSELRERRPDRAIETNVEFWAAVVLDFARVPANMMPAMFTCGRTAGWCAHILEQKRLGKLVRPSAIYVGPGPRSPESVDGWERVLTTA
kcat [1]: 5.67 s⁻¹
Vmax [2]: 3.4 µM/min
kcat/Km [3]: 400000 M⁻¹ s⁻¹
Km [4]: 14.3 µM
